Data reported in article PMC10795791 (Journal of Enzyme Inhibition and Medicinal Chemistry, 2024).

Columns and labels:
[1] = tested on: liver cancer cell line (HepG-2); experiment: MTT anticancer activity, HepG-2; format: cell-based; conditions: Homo sapiens, HepG2, 72 h, read-out: HepG-2 IC50
Summary of the method: (§1)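 ATCC-sourced cancer cell lines were used: HepG-2 liver, NFS-60 myeloid leukaemia and PC-3 prostate. Cells were incubated with test compound for 72 h, viability was measured by MTT, and IC50 was derived. Doxorubicin served as reference drug. Results are mean ± SEM; significance was by Tukey post hoc ANOVA.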

[2] = molecular target: T1, PIM-1 kinase (Homo sapiens, UniProt P11309); experiment: In vitro PIM-1 kinase inhibition; format: biochemical; conditions: from pIC50 and molecular size
T1 sequence (P11309 whole entry): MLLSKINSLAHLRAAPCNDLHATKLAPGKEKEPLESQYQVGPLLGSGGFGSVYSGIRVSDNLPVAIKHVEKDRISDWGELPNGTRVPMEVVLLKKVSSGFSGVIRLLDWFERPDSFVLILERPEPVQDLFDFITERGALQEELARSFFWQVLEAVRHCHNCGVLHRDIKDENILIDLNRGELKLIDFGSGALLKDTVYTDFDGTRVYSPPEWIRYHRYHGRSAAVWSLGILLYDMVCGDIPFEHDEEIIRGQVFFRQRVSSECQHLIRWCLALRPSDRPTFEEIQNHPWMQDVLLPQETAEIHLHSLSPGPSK

[3] = MTT anticancer activity, Caco-2; format: cell-based, human; conditions: human, Caco-2, Caco-2 SI (selectivity index), Wi-38 EC50 divided by Caco-2 IC50
Summary of the method: (§2)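 ATCC-sourced Caco-2 colon cancer cells were exposed to test compound for 72 h. Viability was read by microculture MTT, with doxorubicin as reference, and IC50 was derived. Normal human lung fibroblasts (Wi-38) were run in the same 72 h MTT format to obtain IC50 and EC100 for selectivity. Results are mean ± SEM.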

[4] = molecular target: T1, PIM-1 kinase; format: biochemical; conditions: Lineweaver-Burk double-reciprocal plot; for mode of PIM-1 kinase inhibition: in the presence of ATP; for Km change / Vmax change: versus control
[5] = tested on: myeloid leukaemia cell line (NFS-60); experiment: MTT anticancer activity, NFS-60; format: cell-based; conditions: NFS-60, 72 h, read-out: NFS-60 IC50
Summary of the method: as §1

[6] = tested on: colon cancer cells (Caco-2); experiment: MTT anticancer activity, Caco-2; format: cell-based, human; conditions: Homo sapiens, Caco-2, 72 h, read-out: Caco-2 IC50
Summary of the method: as §2

[7] = tested on: prostate cancer cell line (PC-3); experiment: MTT anticancer activity, PC-3; format: cell-based; conditions: Homo sapiens, 72 h, read-out: PC-3 IC50
Summary of the method: as §1

| Compound | IC50 [1] | LE (ligand efficiency), PIM-1 kinase [2] | selectivity ratio at 72 h [3] | mode of PIM-1 kinase inhibition [4] | Km change [4] | Vmax change [4] | IC50 [5] | IC50 [6] | IC50 [7] |
| --- | --- | --- | --- | --- | --- | --- | --- | --- | --- |
| CCCOc1nc(-c2cccc(O)c2)cc(-c2cc3cc(OC)ccc3nc2N2CCOCC2)c1C#N [Compound 4f, 6-(3-Hydroxyphenyl)-4-(6-methoxy-2-morpholin-4-yl-quinolin-3-yl)-2-propoxypyridine-3-carbonitrile] | 16.4 nM | ~0.3 | ≥ 1.6 | both ATP competitive and non-competitive inhibitors | increase | reduced | – | – | – |
| CCOc1nc(-c2cccc(O)c2)cc(-c2cc3cc(Cl)ccc3nc2N2CCOCC2)c1C#N [Compound 4b, 4-(6-Chloro-2-morpholin-4-yl-quinolin-3-yl)-2-ethoxy-6-(3-hydroxyphenyl)pyridine-3-carbonitrile] | 59 nM | – | – | – | – | – | – | – | – |
| CCOc1nc(-c2cccc(O)c2)cc(-c2cc3cc(OC)ccc3nc2N2CCOCC2)c1C#N [Compound 4c, 2-Ethoxy-6-(3-hydroxyphenyl)-4-(6-methoxy-2-morpholin-4-yl-quinolin-3-yl)pyridine-3-carbonitrile] | 13.2 nM | ~0.3 | – | both ATP competitive and non-competitive inhibitors | increase | reduced | 6 nM | 7 nM | 5 nM |
| Nc1n[nH]c2nc(-c3cccc(O)c3)cc(-c3cc4ccccc4nc3N3CCOCC3)c12 [Compound 6a, 3-(3-Amino-4-(2-morpholin-4-yl-quinolin-3-yl)-1H-pyrazolo[3,4-b]pyridin-6-yl)phenol] | 66.7 nM | – | – | – | – | – | – | – | – |
